Reference: ChEMBL document CHEMBL1681758, “Synthesis and in vitro anti-HSV-1 activity of a novel Hsp90 inhibitor BJ-B11” (Bioorg Med Chem Lett, 2011)
Calls of active or inactive are those of the source. The calls are words filed in the database; no cut-off is given here.

Assays:
[1] = Cytotoxicity against african green monkey Vero cells by MTT assay; format: cell-based; details: chlorocebus sabaeus
How it was run: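 Vero cells; MTT viability read-out. CC50 taken as concentration reducing cell viability by 50%. Mean ± SD of three independent experiments.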

[2] = test system: Human alphaherpesvirus 1; test: Antiviral activity against HSV1 infected in african green monkey Vero cells assessed as inhibition of viral replication by plaque reduction assay; format: functional, organism-based; details: Human alphaherpesvirus 1, Vero
How it was run: (§1)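 Vero cells; plaque reduction assay at concentrations found non-cytotoxic by MTT. EC50 is the concentration inhibiting 50% of HSV replication. Mean ± SD of three independent experiments.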

[3] = Therapeutic index, ratio of CC50 for african green monkey Vero cells to EC50 for HSV1; format: cell-based; details: read-out: TI
How it was run: (§2)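 TI calculated as CC50 (Vero, MTT) divided by EC50 (Vero, plaque reduction) for the respective HSV type.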

[4] = Therapeutic index, ratio of CC50 for african green monkey Vero cells to EC50 for HSV2; format: cell-based; details: read-out: TI; how it was run: as §2
[5] = test system: Human alphaherpesvirus 2; test: Antiviral activity against HSV2 infected in african green monkey Vero cells assessed as inhibition of viral replication by plaque reduction assay; format: functional, organism-based; details: Human alphaherpesvirus 2, Vero; how it was run: as §1
[6] = test system: Human alphaherpesvirus 1; test: Antiviral activity against HSV1 infected in african green monkey Vero cells assessed as reduction of UL54 expression at 1 uM after up to 24 hrs by RT-PCR analysis; format: functional, organism-based
How it was run: (§3)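 Vero monolayer infected with HSV-1 (MOI = 1) with or without 1 µM compound. RNA extracted at 3, 6 and 12 hpi, reverse transcribed, and serially diluted cDNA used for real-time PCR of UL54, UL52 and UL27. Mean ± SD, n = 3; Student's t-test against untreated controls.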

[7] = test system: Human alphaherpesvirus 1; test: Antiviral activity against HSV1 infected in african green monkey Vero cells assessed as reduction of UL52 expression at 1 uM after up to 24 hrs by RT-PCR analysis; format: functional, organism-based; how it was run: as §3
[8] = test system: Human alphaherpesvirus 1; test: Antiviral activity against HSV1 infected in african green monkey Vero cells assessed as reduction of UL27 expression at 1 uM after up to 24 hrs by RT-PCR analysis; format: functional, organism-based; how it was run: as §3
[9] = test system: Human orthopneumovirus; test: Antiviral activity against Human respiratory syncytial virus infected in african green monkey Vero cells assessed as inhibition of virus-induced cytopathic effect; format: functional, organism-based
[10] = test system: Coxsackievirus B3; test: Antiviral activity against Coxsackievirus B3 infected in african green monkey Vero cells assessed as inhibition of virus-induced cytopathic effect; format: functional, organism-based
[11] = test system: Human alphaherpesvirus 1; test: Antiviral activity against HSV1 infected in african green monkey Vero cells assessed as log reduction of viral yield at 1 uM after drug washout by plaque assay; format: functional
How it was run: (§4)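 HSV-1 at MOI = 1 in Vero cells, compound at 1 µM in time-of-addition and time-of-removal schedules. Cultures harvested at 24 hpi; virus yield titrated by plaque assay.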

[12] = test system: Human alphaherpesvirus 2; test: Antiviral activity against HSV2 infected in african green monkey Vero cells assessed as inhibition of virus-induced cytopathic effect; format: functional, organism-based
[13] = test system: Influenza A virus; test: Antiviral activity against Influenza A virus H1N1 infected in african green monkey Vero cells assessed as inhibition of virus-induced cytopathic effect; format: functional, organism-based
[14] = test system: Human alphaherpesvirus 1; test: Antiviral activity against HSV1 infected in african green monkey Vero cells assessed as log reduction of viral yield at 1 uM treated after 9 hrs post infection by plaque assay; format: functional; how it was run: as §4
[15] = test system: Human alphaherpesvirus 1; test: Antiviral activity against HSV1 infected in african green monkey Vero cells assessed as inhibition DNA synthesis at 1 uM after 24 hrs by RT-PCR analysis; format: functional, organism-based
How it was run: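 Vero monolayer infected with HSV-1 (MOI = 1) with or without 1 µM compound. DNA extracted at 24 hpi; UL52 quantified by real-time PCR. Mean ± SD, n = 3; Student's t-test against untreated controls.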

[16] = test system: Human alphaherpesvirus 1; test: Antiviral activity against HSV1 infected in african green monkey Vero cells assessed as log reduction of viral yield at 1 uM treated after 24 hrs post infection by plaque assay; format: functional; how it was run: as §4
[17] = test system: Human alphaherpesvirus 1; test: Antiviral activity against HSV1 infected in african green monkey Vero cells assessed as log reduction of viral yield at 1 uM treated after 6 hrs post infection by plaque assay; format: functional; how it was run: as §4
[18] = test system: Human alphaherpesvirus 1; test: Antiviral activity against HSV1 infected in african green monkey Vero cells assessed as inhibition of virus-induced cytopathic effect; format: functional, organism-based

Row | SMILES | CC50 [1] [nM] | EC50 [2] [nM] | selectivity ratio [3] | selectivity ratio [4] | EC50 [5] [nM] | Activity [6] | Activity [7] | Activity [8] | inhibition [9] | inhibition [10] | PFU/ml [11] | inhibition [12] | inhibition [13] | PFU/ml [14] | inhibition [15] | PFU/ml [16] | PFU/ml [17] | inhibition [18]
1 | Nc1nc2c(ncn2COCCO)c(=O)[nH]1 [ACYCLOVIR] | > 200000 | 1160 | > 172 | > 116 | 1720 | inactive | Active | Active | – | – | – | – | – | – | – | – | – | –
2 | CC(=O)OC1CCC(Nc2cc(-n3nc(C)c4c3CC(C)(C)CC4=O)ccc2C(N)=O)CC1 (stereo unspecified) | 35500 | 420 | 84.5 | 59.2 | 600 | inactive | Active | Active | inactive | inactive | 6.14 | Active | inactive | 6.67 | Active | 7.09 | 7.13 | Active
